Most compounds without a hit are left out; they make up all but 0.41% or so of the library.
T cell HTS = modulators of CD8 T cell-vesicle binding, primary screen, mouse 2C CD8+ T cells, flow cytometry; response (vesicle binding), % at 7 µM; 330,000 tested, 0.068% active; AID 2052, 2009; 2C CD8+ T cell-vesicle binding; stronger effect = lower value;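 active means response, share of CD8 T cells binding vesicles, and their 90th percentile fluorescence all below set limits, cut at about 80% in these data, passing the limit was not always enough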;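 further: values below 100% mean blocked vesicle binding to the CD8+ T cells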
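Assay system – 2C mouse CD8+ T cells · Also added – QL9-loaded Drosophila micro-vesicles · Timing – Cell–vesicle co-incubation 1.5 h at 37 °C, staining 20 min on ice · Signal – flow cytometry of vesicle-bound cells · Measure – percent CD8+ FL2 mean versus row control · Controls – Peptide-free naked vesicles (low) and QL9 vesicles with 0.7% DMSO vehicle (high)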
Yeast superoxide = reduction of superoxide in aged yeast, primary screen, HTS; S. cerevisiae aged cells, superoxide DHE fluorescence; stronger effect = lower value; superoxide response (% of plate mean), % at 10 µM; 330,000 tested, 0.18% active;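 active means superoxide response under a set limit, about three screen SD below normal, cut at about 65% in these data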;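 further: yeast aged for seven days with compound at 30 °C before DHE staining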
S1P3 antag = S1P3 receptor antagonists, primary screen, cell-based; Sphingosine 1-phosphate receptor 3 (Homo sapiens), Q99500; CHO S1P3 NFAT-BLA reporter, FRET fluorescence, antagonist mode; inhibition, % at 4.98 µM; 170,000 tested, 0.27% active; AID 485, 2006;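 active means inhibition above the plate cutoff, the mean inhibition of test wells on that plate plus 3 SD, cut at about 28% in these data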;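 further: cells challenged with S1P at its EC80 of 0.8 µM; blue over green emission ratio from cleaved BLA substrate after 4 h stimulation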
Target sequence (Q99500 whole entry, looked up): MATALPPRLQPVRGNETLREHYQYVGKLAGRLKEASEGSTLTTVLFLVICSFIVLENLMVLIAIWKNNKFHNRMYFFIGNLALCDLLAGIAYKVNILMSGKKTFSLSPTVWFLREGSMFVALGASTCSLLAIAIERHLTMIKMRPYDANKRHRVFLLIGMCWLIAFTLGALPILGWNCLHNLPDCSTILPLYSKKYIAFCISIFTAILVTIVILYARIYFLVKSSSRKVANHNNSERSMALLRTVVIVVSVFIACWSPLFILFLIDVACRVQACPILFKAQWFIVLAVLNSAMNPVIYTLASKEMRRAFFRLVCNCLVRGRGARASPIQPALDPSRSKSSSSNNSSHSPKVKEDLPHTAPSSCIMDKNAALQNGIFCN
CR mimetic CP = superoxide lowering in aged yeast cells, confirmation, cherry picked compounds | shares compounds with Yeast superoxide | 850 tested, 1% active | superoxide response (% of plate), % at 10 µM | S. cerevisiae aging, superoxide DHE fluorescence; stronger effect = lower value;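 active means superoxide signal below 65% of the plate average of sample wells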;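 further: cells aged with compound for 7 days at 30 degrees C before staining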
DHE fluor count = DHE quenching or ROS scavenging interference in aged yeast, artefact control for yeast caloric restriction mimetic project, S. cerevisiae BY4741, flow cytometry; 850 tested, under 10 active; fluorescence response, % at 10 µM; DHE fluorescence; stronger effect = lower value; shares compounds with Yeast superoxide; AID 435000, 2010;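 active means fluorescence response below 15%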
Hits are given with their value.

Results for C/C(CCC12CC3CC(CC(C3)C1)C2)=N\NC(N)=S ?
T cell HTS: inactive; Yeast superoxide: 64.0; CR mimetic CP: inactive; DHE fluor count: inactive

How did N#Cc1c(N)nc2c(c1-c1ccncc1)CCCCC2 do in these assays?
T cell HTS: inactive; Yeast superoxide: inactive; S1P3 antag: inactive

Results for CC(C(=O)N1CCc2ccccc21)N1CCN(c2cccc(C(F)(F)F)c2)CC1 (stereo not given) ?
T cell HTS: inactive; Yeast superoxide: inactive

How did CC(C)n1cc(CN2CCCC(C(=O)Nc3ccccc3Oc3cccnc3)C2)cn1 (stereo not given) do in these assays?
T cell HTS: inactive; Yeast superoxide: inactive

What do the screens show for `CCOC(=O)c1ccccc1NC(=O)c1cccs1`?
T cell HTS: inactive; Yeast superoxide: inactive; S1P3 antag: inactive

How did Cc1ccc(S(=O)(=O)NCC(=O)OCC(=O)N2C(C)CCCC2C)cc1 (stereo not given) do in these assays?
T cell HTS: inactive; Yeast superoxide: inactive

What do the screens show for `CCn1c(CNC(=O)Cc2ccc(OC)cc2)nnc1SCC(=O)Nc1ccc(C(=O)O)cc1`?
T cell HTS: inactive; Yeast superoxide: inactive; S1P3 antag: inactive

Results for COc1ccc(S(=O)(=O)N2CCN(Cc3cccc(Cl)c3)CC2)cc1 ?
T cell HTS: inactive; Yeast superoxide: inactive; S1P3 antag: inactive

Results for N#Cc1c(NC(=O)Cn2nc(C(F)(F)F)c3c2CCCC3)sc2c1CCC2 ?
T cell HTS: inactive; Yeast superoxide: inactive

What do the screens show for `N#CC(c1nc2ccccc2nc1N1CCCC1)S(=O)(=O)c1ccccc1` (stereo not given)?
T cell HTS: inactive; Yeast superoxide: 62.9; CR mimetic CP: inactive; DHE fluor count: inactive

How did CC(C)CNC(=O)C1CCN(c2ccc(S(=O)(=O)N3CCOCC3)cc2)CC1 do in these assays?
Yeast superoxide: inactive; S1P3 antag: inactive

Results for COc1ccccc1N1CCN(C(=O)c2ccc3c(=O)n(Cc4ccc5c(c4)OCO5)c(=O)[nH]c3c2)CC1 ?
T cell HTS: inactive; Yeast superoxide: inactive

How did O=C(CN(C(=O)c1csnn1)c1ccc(F)cc1)NCc1ccc2c(c1)OCO2 do in these assays?
T cell HTS: inactive; Yeast superoxide: inactive

Results for COc1cccc(-n2ccn(CC(=O)NCCc3ccccc3)c(=O)c2=O)c1 ?
T cell HTS: inactive; Yeast superoxide: inactive

Results for CCCOc1ccc(NC(=O)C2CC(=O)N3CCCN=C3S2)cc1 (stereo not given) ?
T cell HTS: inactive; Yeast superoxide: 65; S1P3 antag: inactive; CR mimetic CP: inactive; DHE fluor count: inactive

What do the screens show for `CN(C)c1ccc(NC(=O)c2cccc(C(=O)Nc3ccc(N(C)C)cc3)n2)cc1`?
T cell HTS: inactive; Yeast superoxide: 64.5; S1P3 antag: inactive; CR mimetic CP: inactive; DHE fluor count: inactive

Results for O=C(OCc1c(F)cccc1Cl)c1cnc2ccccc2n1 ?
T cell HTS: inactive; Yeast superoxide: 53.6; CR mimetic CP: inactive; DHE fluor count: inactive

How did CC1(C)CC(=O)C=C(/C=C/c2ccccc2)C1 do in these assays?
T cell HTS: inactive; Yeast superoxide: inactive

Results for Cc1cc(C)n2nc(C(=O)NCc3ccco3)cc2n1 ?
T cell HTS: inactive; Yeast superoxide: inactive; S1P3 antag: inactive

What do the screens show for `CN1CCN(c2nc3ccccc3nc2C(C#N)S(=O)(=O)c2ccccc2)CC1` (stereo not given)?
T cell HTS: inactive; Yeast superoxide: inactive; S1P3 antag: inactive

How did Cc1noc(NS(=O)(=O)c2ccc(N/C=C\C(=O)c3ccc(F)cc3)cc2)c1C do in these assays?
T cell HTS: inactive; Yeast superoxide: inactive; S1P3 antag: inactive

What do the screens show for `Cc1noc(NS(=O)(=O)c2ccc(N/C=C/C(=O)c3ccc4c(c3)OCO4)cc2)c1C`?
T cell HTS: inactive; Yeast superoxide: 65; S1P3 antag: inactive; CR mimetic CP: inactive; DHE fluor count: inactive

How did COc1cccc(CN(C)CC(=O)NCc2ccc(F)cc2)c1OC do in these assays?
T cell HTS: inactive; Yeast superoxide: 39; CR mimetic CP: inactive; DHE fluor count: inactive

What do the screens show for `CCN(C(=O)CSc1ncccc1C(=O)OC(C)C)c1cccc(C)c1`?
T cell HTS: inactive; Yeast superoxide: 62.9; CR mimetic CP: inactive; DHE fluor count: inactive

How did Cn1cnc(S(=O)(=O)N2CCN(c3ccccc3)CC2)c1 do in these assays?
T cell HTS: inactive; Yeast superoxide: inactive

Results for O=C(NCCOc1ccccc1)c1ccccc1Cl ?
T cell HTS: inactive; Yeast superoxide: inactive

How did CC1(C)Cc2ccccc2C2=NNC(=O)C2=N1 do in these assays?
T cell HTS: inactive; Yeast superoxide: 56.2; S1P3 antag: inactive; CR mimetic CP: inactive; DHE fluor count: inactive

How did CSc1ccc(-c2c(C#N)c(N)nc3c2CCCC3)cc1 do in these assays?
T cell HTS: inactive; Yeast superoxide: 64.2; S1P3 antag: inactive; CR mimetic CP: inactive; DHE fluor count: inactive

How did O=C(Nc1cccc(-n2cnnn2)c1)c1cnccc1Cl do in these assays?
T cell HTS: inactive; Yeast superoxide: inactive

How did COc1ccc([C@@H]2Sc3ccccc3NC(=O)[C@@H]2O)cc1 do in these assays?
T cell HTS: inactive; Yeast superoxide: inactive

How did O=C(CNC(=O)C12CC3CC(CC(C3)C1)C2)OCc1ccc(F)cc1Cl do in these assays?
T cell HTS: inactive; Yeast superoxide: inactive

How did CC(NC(=O)COc1ccccc1Cl)c1ccccc1 (stereo not given) do in these assays?
T cell HTS: inactive; Yeast superoxide: inactive

Results for CCCNC(=O)c1ccc2c(=O)c(O)c(-c3ccc(Cl)c([N+](=O)[O-])c3)[nH]c2c1 ?
T cell HTS: inactive; Yeast superoxide: 63.6; CR mimetic CP: inactive; DHE fluor count: inactive

Results for CCn1nc(C(=O)Nc2ccccc2C)c(Cl)c1Cl ?
T cell HTS: inactive; Yeast superoxide: inactive

Results for Cc1ccc(CNS(=O)(=O)c2ccc(F)c(F)c2)n1C ?
T cell HTS: inactive; Yeast superoxide: inactive

What do the screens show for `Cc1ccc(S(=O)(=O)NCC(=O)OCC(=O)N(CCC#N)c2ccccc2)cc1`?
T cell HTS: inactive; Yeast superoxide: inactive

What do the screens show for `O=C1N/C(=N\S(=O)(=O)c2ccccc2)S/C1=C\c1cc([N+](=O)[O-])ccc1O`?
T cell HTS: inactive; Yeast superoxide: inactive

Results for O=C(COC(=O)c1ccc([N+](=O)[O-])cc1)NC12CC3CC(CC(C3)C1)C2 ?
T cell HTS: inactive; Yeast superoxide: inactive

How did O=C(COC(=O)c1ccccc1Nc1ccccc1)NCc1ccccc1 do in these assays?
T cell HTS: inactive; Yeast superoxide: inactive; S1P3 antag: inactive

What do the screens show for `O=C(OCc1c(F)cccc1Cl)c1cnccn1`?
T cell HTS: inactive; Yeast superoxide: inactive; S1P3 antag: inactive

Results for COC(=O)c1cnc2ccccc2n1 ?
T cell HTS: inactive; Yeast superoxide: inactive
